Data published in ChEMBL document CHEMBL4808218, “Structural and biophysical characterization of the Burkholderia pseudomallei IspF inhibitor L-tryptophan hydroxamate” (Bioorg Med Chem Lett, 2021).
Activity calls are given as the source filed them. The rule behind the calls is not given here.

How the values were obtained:
[1] = biological target: T1, 2-C-methyl-D-erythritol 2,4-cyclodiphosphate synthase (Burkholderia pseudomallei (strain K96243), UniProt Q63T71); assay: Binding affinity to Burkholderia pseudomallei IspF at pH 7.4 measured by isothermal titration calorimetry method; conditions: read-out: Kd(app)
T1 sequence (Q63T71 whole entry): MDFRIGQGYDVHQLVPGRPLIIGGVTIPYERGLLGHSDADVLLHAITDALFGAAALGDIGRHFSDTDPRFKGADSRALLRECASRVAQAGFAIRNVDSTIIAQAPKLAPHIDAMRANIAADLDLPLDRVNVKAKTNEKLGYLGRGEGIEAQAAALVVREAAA
Method in brief: (§1)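 ITC titration of BpIspF with ligand at 25 °C, run in buffer at pH 6.0, 7.4 or 8.0 as set by the line. Fits gave Kb, ΔG°, ΔH°, -TΔS° and stoichiometry. Ligand concentration was set from the tryptophan extinction coefficient. The pH 6.0/7.4 ratio compares the apparent Kd from these two runs.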

[2] = biological target: T2, 2-C-methyl-D-erythritol 2,4-cyclodiphosphate synthase (Burkholderia pseudomallei (strain K96243)) (UniProt Q63T71); assay: Binding affinity to Burkholderia pseudomallei IspF assessed as change in free energy at pH 7.4 measured by isothermal titration calorimetry method; method in brief: as §1
T2 sequence (whole entry): T1 sequence (Q63T71 whole entry)

[3] = biological target: T2, 2-C-methyl-D-erythritol 2,4-cyclodiphosphate synthase (Burkholderia pseudomallei (strain K96243)); assay: Binding affinity to Burkholderia pseudomallei IspF assessed as change in enthalpy at pH 7.4 measured by isothermal titration calorimetry method; method in brief: as §1
[4] = biological target: T2, 2-C-methyl-D-erythritol 2,4-cyclodiphosphate synthase (Burkholderia pseudomallei (strain K96243)); assay: Binding affinity to Burkholderia pseudomallei IspF assessed as change in entropy at pH 7.4 measured by isothermal titration calorimetry method; method in brief: as §1
[5] = biological target: T1, 2-C-methyl-D-erythritol 2,4-cyclodiphosphate synthase; assay: Binding affinity to Burkholderia pseudomallei IspF at pH 6 measured by isothermal titration calorimetry method; conditions: read-out: Kd(app); method in brief: as §1
[6] = biological target: T1, 2-C-methyl-D-erythritol 2,4-cyclodiphosphate synthase; assay: Binding affinity to Burkholderia pseudomallei IspF at pH 8 measured by isothermal titration calorimetry method; conditions: read-out: Kd(app); method in brief: as §1
[7] = biological target: T2, 2-C-methyl-D-erythritol 2,4-cyclodiphosphate synthase (Burkholderia pseudomallei (strain K96243)); assay: Binding affinity to Burkholderia pseudomallei IspF assessed as change in free energy at pH 6 measured by isothermal titration calorimetry method; method in brief: as §1
[8] = biological target: T2, 2-C-methyl-D-erythritol 2,4-cyclodiphosphate synthase (Burkholderia pseudomallei (strain K96243)); assay: Binding affinity to Burkholderia pseudomallei IspF assessed as change in free energy at pH 8 measured by isothermal titration calorimetry method; method in brief: as §1
[9] = biological target: T2, 2-C-methyl-D-erythritol 2,4-cyclodiphosphate synthase (Burkholderia pseudomallei (strain K96243)); assay: Binding affinity to Burkholderia pseudomallei IspF assessed as change in enthalpy at pH 6 measured by isothermal titration calorimetry method; method in brief: as §1
[10] = biological target: T2, 2-C-methyl-D-erythritol 2,4-cyclodiphosphate synthase (Burkholderia pseudomallei (strain K96243)); assay: Binding affinity to Burkholderia pseudomallei IspF assessed as change in enthalpy at pH 8 measured by isothermal titration calorimetry method; method in brief: as §1
[11] = biological target: T2, 2-C-methyl-D-erythritol 2,4-cyclodiphosphate synthase (Burkholderia pseudomallei (strain K96243)); assay: Binding affinity to Burkholderia pseudomallei IspF assessed as change in entropy at pH 6 measured by isothermal titration calorimetry method; method in brief: as §1
[12] = biological target: T2, 2-C-methyl-D-erythritol 2,4-cyclodiphosphate synthase (Burkholderia pseudomallei (strain K96243)); assay: Binding affinity to Burkholderia pseudomallei IspF assessed as change in entropy at pH 8 measured by isothermal titration calorimetry method; method in brief: as §1
[13] = biological target: T2, 2-C-methyl-D-erythritol 2,4-cyclodiphosphate synthase (Burkholderia pseudomallei (strain K96243)); assay: Ratio of apparent Kd for Burkholderia pseudomallei IspF at pH 6 to apparent Kd for Burkholderia pseudomallei IspF at pH 7.4; method in brief: as §1
[14] = biological target: T3, 2-C-methyl-D-erythritol 2,4-cyclodiphosphate synthase (Escherichia coli (strain K12), UniProt P62617); assay: Binding affinity to Escherichia coli IspF at pH 7.4 measured by isothermal titration calorimetry method; conditions: read-out: Kd(app)
T3 sequence (P62617 whole entry): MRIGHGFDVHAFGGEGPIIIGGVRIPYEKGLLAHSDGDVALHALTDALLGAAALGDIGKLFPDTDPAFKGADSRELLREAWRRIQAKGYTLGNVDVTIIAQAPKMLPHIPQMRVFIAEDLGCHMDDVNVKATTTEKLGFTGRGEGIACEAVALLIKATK

[15] = biological target: T4, 2-C-methyl-D-erythritol 2,4-cyclodiphosphate synthase (Escherichia coli (strain K12)) (UniProt P62617); assay: Binding affinity to Escherichia coli IspF assessed as change in free energy at pH 7.4 measured by isothermal titration calorimetry method
T4 sequence (whole entry): T3 sequence (P62617 whole entry)

[16] = biological target: T2, 2-C-methyl-D-erythritol 2,4-cyclodiphosphate synthase (Burkholderia pseudomallei (strain K96243)); assay: Binding affinity to Burkholderia pseudomallei IspF by STD NMR analysis

**Q.** For `N[C@H](Cc1c[nH]c2ccccc12)C(=O)O` [D-TRYPTOPHAN], which Kd [1] is on record?
**A.** > 1000 µM

**Q.** For `N[C@@H](Cc1c[nH]c2ccccc12)C(=O)O` [TRYPTOPHAN], which Kd [1] is on record?
**A.** > 1000 µM

**Q.** `N[C@H](Cc1c[nH]c2ccccc12)C(=O)NO` was tested. Which Kd [1] did it give?
**A.** 64 µM

**Q.** What about the deltaG [2] of the same compound?
**A.** -5.7 kcal/mol

**Q.** And the deltaH [3]?
**A.** -6.65 kcal/mol

**Q.** And the -TdeltaS [4]?
**A.** 0.9 kcal/mol

**Q.** With `N[C@@H](Cc1c[nH]c2ccccc12)C(=O)NO` as the compound, how does the Kd [1] read?
**A.** 36 µM

**Q.** And the Kd [5]?
**A.** 848 µM

**Q.** And the Kd [6]?
**A.** 24 µM

**Q.** What about the deltaG [2] of the same compound?
**A.** -6.1 kcal/mol

**Q.** And the deltaG [7]?
**A.** -4.19 kcal/mol

**Q.** And the deltaG [8]?
**A.** -6.29 kcal/mol

**Q.** What about the deltaH [9] of the same compound?
**A.** 1.1 kcal/mol

**Q.** What about the deltaH [10] of the same compound?
**A.** -8.3 kcal/mol

**Q.** And the -TdeltaS [11]?
**A.** -5.2 kcal/mol

**Q.** What about the -TdeltaS [12] of the same compound?
**A.** 2 kcal/mol

**Q.** And the Ratio [13]?
**A.** 25

**Q.** And the Kd [14]?
**A.** 22 µM

**Q.** What about the deltaG [15] of the same compound?
**A.** -6.4 kcal/mol

**Q.** And the Activity [16]?
**A.** Active

**Q.** How did the Activity [16] turn out when `CC(C)=CCC/C(C)=C/COP(=O)(O)OP(=O)(O)O` was run?
**A.** inactive
